Where a chain is given by its changes, count along the chain named.
Experiments:
Details in all cases: stereoisomer not certain
OR5C1 (Homo sapiens) = molecular target: T1, OR5C1 (Homo sapiens) (UniProt Q8NGR4)
T1 sequence (whole entry): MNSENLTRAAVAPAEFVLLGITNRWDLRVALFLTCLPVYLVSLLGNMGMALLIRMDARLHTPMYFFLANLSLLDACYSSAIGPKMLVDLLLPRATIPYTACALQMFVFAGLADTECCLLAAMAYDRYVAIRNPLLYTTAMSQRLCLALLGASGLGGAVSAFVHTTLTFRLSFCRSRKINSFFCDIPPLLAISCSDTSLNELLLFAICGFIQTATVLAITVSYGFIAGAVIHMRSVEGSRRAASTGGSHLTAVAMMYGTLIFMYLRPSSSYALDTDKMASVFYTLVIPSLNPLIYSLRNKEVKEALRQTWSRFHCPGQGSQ
How it was run: (§1)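 Assay methods differ from source to source, frequently being transient luciferase assays in mammalian cell lines. For each receptor–molecule pair, the label responsive (active) applies when the original authors judged the measured signal statistically different from baseline, and non-responsive (inactive) applies otherwise.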

OR5D13 (Homo sapiens) = molecular target: T2, OR5D13 (Homo sapiens) (UniProt Q8NGL4)
T2 sequence (whole entry): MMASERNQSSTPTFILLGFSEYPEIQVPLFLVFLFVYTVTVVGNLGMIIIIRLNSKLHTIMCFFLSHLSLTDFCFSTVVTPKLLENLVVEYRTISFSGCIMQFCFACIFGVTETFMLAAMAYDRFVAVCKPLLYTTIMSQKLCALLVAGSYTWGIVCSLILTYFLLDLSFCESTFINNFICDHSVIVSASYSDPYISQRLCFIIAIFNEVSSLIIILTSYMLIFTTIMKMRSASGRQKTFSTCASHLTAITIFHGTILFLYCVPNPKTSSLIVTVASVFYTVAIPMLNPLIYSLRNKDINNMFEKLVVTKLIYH
How it was run: as §1

OR5D14 (Homo sapiens) = molecular target: T3, OR5D14 (Homo sapiens) (UniProt Q8NGL3)
T3 sequence (whole entry): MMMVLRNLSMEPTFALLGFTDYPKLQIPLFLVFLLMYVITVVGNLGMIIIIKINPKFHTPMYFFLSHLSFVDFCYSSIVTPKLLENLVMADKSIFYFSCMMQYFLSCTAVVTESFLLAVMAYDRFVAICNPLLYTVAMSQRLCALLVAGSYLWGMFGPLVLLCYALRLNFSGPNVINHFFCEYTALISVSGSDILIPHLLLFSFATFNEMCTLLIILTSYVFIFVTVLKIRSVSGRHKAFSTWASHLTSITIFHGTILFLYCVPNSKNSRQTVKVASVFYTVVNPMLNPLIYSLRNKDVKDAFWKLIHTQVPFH
How it was run: as §1

OR5D16 (Homo sapiens) = molecular target: T4, OR5D16 (Homo sapiens) (UniProt Q8NGK9)
T4 sequence (whole entry): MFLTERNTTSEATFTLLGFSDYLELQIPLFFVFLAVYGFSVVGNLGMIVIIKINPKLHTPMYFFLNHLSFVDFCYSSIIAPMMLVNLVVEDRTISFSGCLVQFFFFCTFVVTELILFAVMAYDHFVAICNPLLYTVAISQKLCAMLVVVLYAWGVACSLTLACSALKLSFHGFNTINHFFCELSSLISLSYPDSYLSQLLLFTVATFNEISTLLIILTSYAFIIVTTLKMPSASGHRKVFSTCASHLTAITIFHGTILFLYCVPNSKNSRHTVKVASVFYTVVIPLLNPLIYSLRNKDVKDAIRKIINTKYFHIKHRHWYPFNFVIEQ
How it was run: as §1

OR5D18 (Homo sapiens) = molecular target: T5, OR5D18 (Homo sapiens) (UniProt Q8NGL1)
T5 sequence (whole entry): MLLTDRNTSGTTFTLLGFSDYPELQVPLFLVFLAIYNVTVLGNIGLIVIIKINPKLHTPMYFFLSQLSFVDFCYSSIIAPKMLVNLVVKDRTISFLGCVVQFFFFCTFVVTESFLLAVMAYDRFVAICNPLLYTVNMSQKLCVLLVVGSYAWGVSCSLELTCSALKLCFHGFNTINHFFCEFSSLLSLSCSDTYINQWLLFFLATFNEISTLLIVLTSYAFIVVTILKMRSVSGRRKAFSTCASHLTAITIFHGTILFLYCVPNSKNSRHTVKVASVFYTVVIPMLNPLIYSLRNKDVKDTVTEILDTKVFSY
How it was run: as §1

OR5F1 (Homo sapiens) = molecular target: T6, OR5F1 (Homo sapiens) (UniProt O95221)
T6 sequence (whole entry): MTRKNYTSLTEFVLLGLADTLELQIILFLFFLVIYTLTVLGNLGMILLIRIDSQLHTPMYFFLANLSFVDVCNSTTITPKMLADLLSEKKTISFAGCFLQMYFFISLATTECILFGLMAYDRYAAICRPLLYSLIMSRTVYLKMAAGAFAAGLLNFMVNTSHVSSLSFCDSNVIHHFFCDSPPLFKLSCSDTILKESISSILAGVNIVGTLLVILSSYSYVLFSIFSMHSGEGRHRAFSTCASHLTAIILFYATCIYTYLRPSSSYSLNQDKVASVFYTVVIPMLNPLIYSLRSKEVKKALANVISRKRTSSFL
How it was run: as §1

OR5H1 (Homo sapiens) = molecular target: T7, OR5H1 (Homo sapiens) (UniProt A6NKK0)
T7 sequence (whole entry): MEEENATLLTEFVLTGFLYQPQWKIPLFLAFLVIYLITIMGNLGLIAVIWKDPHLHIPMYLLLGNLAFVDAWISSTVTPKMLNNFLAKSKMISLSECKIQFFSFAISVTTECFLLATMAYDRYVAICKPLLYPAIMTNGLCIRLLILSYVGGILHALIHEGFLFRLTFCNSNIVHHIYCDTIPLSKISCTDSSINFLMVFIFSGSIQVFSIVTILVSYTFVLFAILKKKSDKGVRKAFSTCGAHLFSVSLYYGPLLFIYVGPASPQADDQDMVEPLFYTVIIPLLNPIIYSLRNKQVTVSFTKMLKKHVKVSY
How it was run: as §1

OR5H14 (Homo sapiens) = molecular target: T8, OR5H14 (Homo sapiens) (UniProt A6NHG9)
T8 sequence (whole entry): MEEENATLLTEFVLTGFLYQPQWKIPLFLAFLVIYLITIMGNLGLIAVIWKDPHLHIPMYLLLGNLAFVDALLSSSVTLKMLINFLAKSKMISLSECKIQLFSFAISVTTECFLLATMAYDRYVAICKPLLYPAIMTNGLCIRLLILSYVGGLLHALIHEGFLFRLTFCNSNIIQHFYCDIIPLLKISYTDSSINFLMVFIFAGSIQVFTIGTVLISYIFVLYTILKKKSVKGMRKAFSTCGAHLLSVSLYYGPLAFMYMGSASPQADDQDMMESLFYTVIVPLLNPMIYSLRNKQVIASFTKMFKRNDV
How it was run: as §1

OR5H15 (Homo sapiens) = molecular target: T9, OR5H15 (Homo sapiens) (UniProt A6NDH6)
T9 sequence (whole entry): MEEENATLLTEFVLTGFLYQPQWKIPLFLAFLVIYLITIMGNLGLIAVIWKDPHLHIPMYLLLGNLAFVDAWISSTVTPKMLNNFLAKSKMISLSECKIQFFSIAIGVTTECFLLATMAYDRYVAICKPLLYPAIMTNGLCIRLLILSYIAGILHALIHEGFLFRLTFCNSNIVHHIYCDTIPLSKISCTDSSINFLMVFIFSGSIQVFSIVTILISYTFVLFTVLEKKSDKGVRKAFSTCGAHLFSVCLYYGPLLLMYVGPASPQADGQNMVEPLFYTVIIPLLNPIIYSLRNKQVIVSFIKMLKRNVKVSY
How it was run: as §1

OR5BC C141R = tested on: T10, OR5BC C141R
T10 sequence (whole entry): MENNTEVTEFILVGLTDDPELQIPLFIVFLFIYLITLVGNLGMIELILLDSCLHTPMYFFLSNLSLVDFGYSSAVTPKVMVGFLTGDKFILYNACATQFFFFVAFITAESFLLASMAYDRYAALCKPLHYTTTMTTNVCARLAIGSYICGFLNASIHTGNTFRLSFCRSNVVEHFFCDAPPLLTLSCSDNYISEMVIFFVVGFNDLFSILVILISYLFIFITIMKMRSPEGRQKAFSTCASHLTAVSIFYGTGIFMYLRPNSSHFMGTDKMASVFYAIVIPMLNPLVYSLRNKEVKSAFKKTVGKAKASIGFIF
How it was run: as §1

OR5BH L80I I85M = tested on: T11, OR5BH L80I I85M
T11 sequence (whole entry): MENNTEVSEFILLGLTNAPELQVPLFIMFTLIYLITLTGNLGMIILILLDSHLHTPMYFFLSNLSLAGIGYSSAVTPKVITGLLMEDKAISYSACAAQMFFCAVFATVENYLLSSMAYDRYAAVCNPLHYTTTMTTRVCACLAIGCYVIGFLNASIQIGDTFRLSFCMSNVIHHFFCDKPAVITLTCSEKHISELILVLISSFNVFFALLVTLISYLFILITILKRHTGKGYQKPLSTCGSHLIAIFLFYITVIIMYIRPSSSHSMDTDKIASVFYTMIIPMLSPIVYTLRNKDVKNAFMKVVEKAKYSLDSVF
How it was run: as §1

OR5BH L80I = tested on: T12, OR5BH L80I
T12 sequence (whole entry): T11 sequence (whole entry) with M85I
How it was run: as §1

OR5DD C62Y = tested on: T13, OR5DD C62Y
T13 sequence (whole entry): T2 sequence (whole entry) with C62Y
How it was run: as §1

OR5DE S249A L290P = tested on: T14, OR5DE S249A L290P
T14 sequence (whole entry): T3 sequence (whole entry) with S249A, L290P
How it was run: as §1

OR5DG A156T = tested on: T15, OR5DG A156T
T15 sequence (whole entry): T4 sequence (whole entry) with A156T
How it was run: as §1

OR5DI = tested on: T16, OR5DI
T16 sequence (whole entry): T5 sequence (whole entry) with N136D
How it was run: as §1

OR5F1 = tested on: T17, OR5F1
T17 sequence (whole entry): T6 sequence (whole entry) with S294N
How it was run: as §1

OR5H1 F17L A30T H56Q = tested on: T18, OR5H1 F17L A30T H56Q
T18 sequence (whole entry): T7 sequence (whole entry) with F17L, A30T, H56Q
How it was run: as §1

OR5H1 T181N = tested on: T19, OR5H1 T181N
T19 sequence (whole entry): T7 sequence (whole entry) with T181N
How it was run: as §1

Measured: odorant receptor agonist call

CCCCCC(=O)C(C)C(C)=O (stereo not drawn)
inactive: OR5C1 (Homo sapiens) | OR5D13 (Homo sapiens) | OR5D14 (Homo sapiens) | OR5D16 (Homo sapiens) | OR5D18 (Homo sapiens) | OR5F1 (Homo sapiens) | OR5H1 (Homo sapiens) | OR5H14 (Homo sapiens) | OR5H15 (Homo sapiens)

CC1=NC(C)C(C)S1 (stereo not drawn)
inactive: all assays above

CCC1OC(C)=C(O)C1=O (stereo not drawn)
inactive: all assays above

CCC(S)C(C)CO (stereo not drawn)
inactive: OR5C1 (Homo sapiens) | OR5D13 (Homo sapiens) | OR5D14 (Homo sapiens) | OR5D16 (Homo sapiens) | OR5D18 (Homo sapiens) | OR5F1 (Homo sapiens) | OR5H1 (Homo sapiens) | OR5H14 (Homo sapiens) | OR5H15 (Homo sapiens)

CCC1OC(=O)C(O)=C1C (stereo not drawn)
inactive: all assays above

Cc1cnc(C)c(C)n1
inactive: all assays above

CCCCC(S)C(C)CO (stereo not drawn)
inactive: OR5C1 (Homo sapiens) | OR5D13 (Homo sapiens) | OR5D14 (Homo sapiens) | OR5D16 (Homo sapiens) | OR5D18 (Homo sapiens) | OR5F1 (Homo sapiens) | OR5H1 (Homo sapiens) | OR5H14 (Homo sapiens) | OR5H15 (Homo sapiens)

— the M2OR odorant receptor database
